Active and inactive are the calls of the source. No cut-off for these calls is given here.
Legend:
Sus scrofa = species: Sus scrofa; assay: Stabilization of pig brain microtubule at 5 uM measured every min for 60 mins by spectrophotometry
Outline: (§1)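 Purified porcine brain tubulin self-polymerized into microtubules in buffer, and polymerization was followed as the rise in light scattering at 340 nm.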

HT-1080 [1] = assay: Inhibition of microtubule polymerization in human HT1080 cells at 272 nM for 4 hrs by immunocytochemistry analysis; format: cell-based
Outline: (§2)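 HT-1080 cells were treated, then immunofluorescence-stained for microtubules and scored for loss of the hairlike network. Colchicine- and vinblastine-treated cells served as controls.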

HT-1080 [2] = assay: Induction of apoptosis in human HT1080 cells assessed as caspase activation at 0.33 to 2714 nM; format: functional, cell-based; conditions: TDE = time-dependent effect
HT-1080 [3] = assay: Induction of cell death in human HT1080 cells assessed as viability at 0.1 to 10000 nM after 24 hrs in the presence of caspase inhibitor zVAD-fmk; format: functional, cell-based
MCF-10A = assay: Growth inhibition of human MCF10A cells after 24 hrs by alamar blue assay; format: functional, cell-based
[4] = Growth inhibition of human BJeLR cells after 24 hrs by alamar blue assay; format: functional, cell-based
HT-1080 [5] = assay: Induction of cell death in human HT1080 cells in presence of calcium channel inhibitor Co2+; format: functional, cell-based
HT-1080 [6] = assay: Induction of apoptosis in human HT1080 cells assessed as caspase activation after 24 to 48 hrs; format: functional, cell-based
HT-1080 [7] = assay: Growth inhibition of human HT1080 cells after 24 hrs by alamar blue assay; format: functional, cell-based; conditions: HT-1080, 24 h
HT-1080 [8] = assay: Induction of cell death in human HT1080 cells assessed as viability at 0.1 to 10000 nM after 24 hrs in the presence of caspase inhibitor Boc-D-fmk; format: functional, cell-based
Tubulin (Sus scrofa) = Tubulin (Sus scrofa) (UniProt P02554+P02550); assay: Inhibition of pig brain tubulin polymerization at 5 uM measured every min for 60 mins by spectrophotometry; outline: as §1
HT-1080 [9] = assay: Induction of apoptosis in human HT1080 cells assessed as caspase activation at 0.33 to 2729 nM; format: functional, cell-based; conditions: TDE = time-dependent effect
HT-1080 [10] = conditions: Homo sapiens, 100 nM
HT-1080 [11] = assay: Induction of apoptosis in human HT1080 cells assessed as caspase activation at 0.81 to 6006 nM; format: functional, cell-based; conditions: TDE = time-dependent effect
HT-1080 [12] = assay: Inhibition of microtubule polymerization in human HT1080 cells at 250 nM for 4 hrs by immunocytochemistry analysis; format: cell-based; outline: as §2
HT-1080 [13] = assay: Inhibition of microtubule polymerization in human HT1080 cells at 50 nM for 4 hrs by immunocytochemistry analysis; format: cell-based

Sequence of Tubulin (Sus scrofa) (P02550 whole entry, looked up): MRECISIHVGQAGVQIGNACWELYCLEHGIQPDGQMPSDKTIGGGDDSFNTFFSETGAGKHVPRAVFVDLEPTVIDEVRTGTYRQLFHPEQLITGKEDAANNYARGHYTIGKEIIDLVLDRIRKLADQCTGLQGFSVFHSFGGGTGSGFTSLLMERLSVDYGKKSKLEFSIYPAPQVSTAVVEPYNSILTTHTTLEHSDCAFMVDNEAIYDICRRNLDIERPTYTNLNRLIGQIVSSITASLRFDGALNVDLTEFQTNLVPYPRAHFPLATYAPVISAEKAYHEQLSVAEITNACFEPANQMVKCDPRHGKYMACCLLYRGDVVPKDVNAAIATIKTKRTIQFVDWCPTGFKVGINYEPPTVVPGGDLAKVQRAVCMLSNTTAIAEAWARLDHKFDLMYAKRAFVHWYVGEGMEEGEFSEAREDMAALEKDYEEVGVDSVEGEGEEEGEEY
Sequence of Tubulin (Sus scrofa) (P02554 whole entry, looked up): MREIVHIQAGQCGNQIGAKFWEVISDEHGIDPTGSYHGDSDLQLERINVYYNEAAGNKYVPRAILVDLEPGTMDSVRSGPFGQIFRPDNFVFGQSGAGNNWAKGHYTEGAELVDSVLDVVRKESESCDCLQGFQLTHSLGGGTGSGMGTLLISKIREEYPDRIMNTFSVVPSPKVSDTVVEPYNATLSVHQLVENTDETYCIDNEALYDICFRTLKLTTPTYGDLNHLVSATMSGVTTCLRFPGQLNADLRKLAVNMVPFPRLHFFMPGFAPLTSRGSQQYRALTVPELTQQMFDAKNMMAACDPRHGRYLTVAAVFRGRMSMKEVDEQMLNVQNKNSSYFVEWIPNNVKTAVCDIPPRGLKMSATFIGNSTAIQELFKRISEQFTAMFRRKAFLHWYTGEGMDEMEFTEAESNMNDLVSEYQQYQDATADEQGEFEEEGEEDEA

Compound	Activity (Sus scrofa)	inhibition (HT-1080 [1])	Activity (HT-1080 [3])	EC50 (MCF-10A) [nM]	EC50 [4] [nM]	Activity (HT-1080 [5])	Activity (HT-1080 [6])	EC50 (HT-1080 [7]) [nM]	Activity (HT-1080 [8])	inhibition (Tubulin (Sus scrofa))	further results
CC(=O)O[C@H]1C(=O)[C@@]2(C)[C@H]([C@H](OC(=O)c3ccccc3)[C@]3(O)C[C@H](OC(=O)[C@H](O)[C@@H](NC(=O)c4ccccc4)c4ccccc4)C(C)=C1C3(C)C)[C@]1(OC(C)=O)CO[C@@H]1C[C@@H]2O	Active	–	–	–	–	–	–	–	–	–	–
O=S(=O)(c1ccc(-c2cnc(C3CC3)o2)cc1)N1CCCc2ccccc21	–	Active	Active	< 100	< 100	Active	Dose-dependent effect	< 100	Active	Active	Activity (HT-1080 [2]): tde
CCOc1ccc(C2=Nn3c(nnc3-c3ccccc3OC)SC2)cc1	–	Active	Active	< 100	< 100	Active	Dose-dependent effect	< 100	Active	–	Activity (HT-1080 [9]): tde
CC[C@]1(O)C[C@@H]2CN(CCc3c([nH]c4ccccc34)[C@@](C(=O)OC)(c3cc4c(cc3OC)N(C)[C@H]3[C@@](O)(C(=O)OC)[C@H](OC(C)=O)[C@]5(CC)C=CCN6CC[C@]43[C@@H]65)C2)C1	–	–	–	–	–	–	–	–	–	Active	inhibition (HT-1080 [10]): Active
COc1ccccc1N1CCN(C(=O)c2cc(=O)c3cc(C)cc(C)c3o2)CC1	Active	–	Active	< 100	< 100	Active	Dose-dependent effect	< 100	Active	–	Activity (HT-1080 [11]): tde; inhibition (HT-1080 [12]): inactive
COc1cc2c(c(OC)c1OC)-c1ccc(OC)c(=O)cc1[C@@H](NC(C)=O)CC2	–	–	–	–	–	–	–	–	–	–	inhibition (HT-1080 [13]): Active

Source: ChEMBL document CHEMBL2062452, “Identification of Simple Compounds with Microtubule-Binding Activity That Inhibit Cancer Cell Growth with High Potency” (ACS Med Chem Lett, 2011)
